Measured values as given in ChEMBL document CHEMBL1124187, “Nucleosides. 150. Synthesis and some biological properties of 5-monofluoromethyl, 5-difluoromethyl, and 5-trifluoromethyl derivatives of 2'-deoxyuridine and 2'-deoxy-2'-fluoro-beta-D-arabinofuranosyluracil” (1988).

What was measured:
HL-60 [1] = experiment: Growth inhibition against HL-60 after 24 hours incubation period; type: functional; settings: Homo sapiens, HL-60, 24 h; read-out: ID50 (the source's name)
Summary of the method: (§1)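 HL-60 cell growth inhibition; ID50 derived from six concentrations of each nucleoside using the median-effect equation and plot.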

Human alphaherpesvirus 2 = experiment: Effective dose required for antiherpes activity against HSV-2(G) strain; type: functional; settings: read-out: ED50 (the source's name)
HL-60 [2] = experiment: Growth inhibition against HL-60 after 72 hours incubation period; type: functional; settings: Homo sapiens, HL-60, 72 h; read-out: ID50 (the source's name); summary of the method: as §1
Human alphaherpesvirus 1 = experiment: Effective dose required for antiherpes activity against HSV-1(F) strain; type: functional; settings: read-out: ED50 (the source's name)
HL-60 [3] = experiment: Growth inhibition against HL-60 after 48 hours incubation period; type: functional; settings: Homo sapiens, HL-60, 48 h; read-out: ID50 (the source's name); summary of the method: as §1
[4] = target: Thymidylate synthase (Mus musculus) (UniProt P07607); experiment: The compound was tested for inhibition of thymidylate synthase (TS) in L1210 cells; type: cell-based
Sequence of Thymidylate synthase (Mus musculus) (P07607 whole entry, looked up): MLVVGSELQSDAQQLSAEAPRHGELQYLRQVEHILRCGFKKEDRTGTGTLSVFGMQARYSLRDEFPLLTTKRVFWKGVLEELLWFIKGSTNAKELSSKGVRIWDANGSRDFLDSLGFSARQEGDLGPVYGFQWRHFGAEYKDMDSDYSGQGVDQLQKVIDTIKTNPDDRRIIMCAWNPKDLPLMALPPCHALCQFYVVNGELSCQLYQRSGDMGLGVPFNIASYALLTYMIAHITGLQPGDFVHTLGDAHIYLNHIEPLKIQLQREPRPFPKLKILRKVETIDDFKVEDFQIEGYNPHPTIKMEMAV
Summary of the method: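 In situ thymidylate synthase activity in intact L1210 cells, measured as tritium released from [5-3H]UDR. Reported as ID50.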

HL-60 [5] = experiment: The compound was tested for [3H]TdR incorporation into DNA in HL-60 cells; type: functional; settings: Homo sapiens, HL-60, 30 min; read-out: ID50 (the source's name)
Summary of the method: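 HL-60 cells labelled with [methyl-3H]TDR (1 µCi, 0.02 µM) for 30 min, then label incorporated into DNA measured. ID50 derived from six nucleoside concentrations using the median-effect equation and plot.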

Homo sapiens = organism: Homo sapiens; experiment: Growth inhibition against HL-60 after 24 hr incubation period; type: functional; summary of the method: as §1

| SMILES | IC50 (HL-60 [1]) [µM] | EC50 (Human alphaherpesvirus 2) [µM] | IC50 (HL-60 [2]) [µM] | EC50 (Human alphaherpesvirus 1) [µM] | IC50 (HL-60 [3]) [µM] | ID50 [4] [µM] | IC50 (HL-60 [5]) [µM] | ID50 (Homo sapiens) [µM] |
| --- | --- | --- | --- | --- | --- | --- | --- | --- |
| CC(=O)OC[C@H]1O[C@@H](n2cc(C(F)(F)F)c(=O)[nH]c2=O)C[C@@H]1OC(C)=O | 501 | 16.3 | 8.5 | 4.7 | 19 |  |  |  |
| O=c1[nH]c(=O)n([C@@H]2O[C@H](CO)[C@@H](O)[C@@H]2F)cc1C(F)F | 97 | 1.04 | 6.6 | 0.34 | 12 | 56 | > 1000 |  |
| Cc1cn([C@H]2C[C@H](O)[C@@H](CO)O2)c(=O)[nH]c1=O [DOXRIBTIMINE] | 901 | > 1000 | 336 | > 1000 | 461 | 75 | 0.61 |  |
| O=c1[nH]c(=O)n([C@H]2C[C@H](O)[C@@H](CO)O2)cc1C(F)F | 4 | 1.17 | 0.12 | 0.8 | 1.25 | 0.063 | 5.1 |  |
| CC(=O)OC[C@H]1O[C@@H](n2cc(C(F)(F)F)c(=O)[nH]c2=O)[C@@H](F)[C@@H]1OC(C)=O | 54 | 1.3 | 65 | 1.3 | 62 |  |  |  |
| O=Cc1cn([C@@H]2O[C@H](CO)[C@@H](O)[C@@H]2F)c(=O)[nH]c1=O |  |  |  |  |  | > 1000 |  |  |
| CC(=O)OC[C@H]1O[C@@H](n2cc(CF)c(=O)[nH]c2=O)[C@@H](F)[C@@H]1OC(C)=O | 860 | 5.19 | 312 | 2.43 | 500 |  |  |  |
| O=c1[nH]c(=O)n([C@@H]2O[C@H](CO)[C@@H](O)[C@@H]2F)cc1C(F)(F)F | 304 | 1.7 | 17 | 0.83 | 29 | 14 | > 1000 |  |
| CC(=O)OC[C@H]1O[C@@H](n2cc(C(F)F)c(=O)[nH]c2=O)C[C@@H]1OC(C)=O | 83 | 25.1 | 14 | 17 | 14 |  |  |  |
| O=c1[nH]c(=O)n([C@H]2C[C@H](O)[C@@H](CO)O2)cc1C(F)(F)F [TRIFLURIDINE] | 1.5 | 1.88 | 0.14 | 0.77 | 1.7 | 0.035 | 14 |  |
| O=c1[nH]c(=O)n([C@@H]2O[C@H](CO)[C@@H](O)[C@@H]2F)cc1CF | 995 | 0.8 | 119 | 0.68 | 202 | > 1000 | 189 |  |
| CC(=O)OC[C@H]1O[C@@H](n2cc(C(F)F)c(=O)[nH]c2=O)[C@@H](F)[C@@H]1OC(C)=O |  | 2.16 | 40 | 0.71 | 83 |  |  | 257 |
| O=c1[nH]c(=O)n([C@@H]2O[C@H](CO)[C@@H](O)[C@@H]2F)cc1CO | > 5000 | 5.5 | 1920 | 2 | 1160 | > 1000 |  |  |
| Cc1cn([C@@H]2O[C@H](CO)[C@@H](O)[C@@H]2F)c(=O)[nH]c1=O [5-METHYL-2'-FLUOROARAURACIL] | 136 | 0.07 | 25 | 0.07 | 51 | > 1000 | 20 |  |
| O=c1[nH]c(=O)n([C@H]2C[C@H](O)[C@@H](CO)O2)cc1CF | 178 | > 100 | > 1000 | > 100 | > 1000 | 11 | 18.6 |  |
| CC(=O)OC[C@H]1O[C@@H](n2cc(C)c(=O)[nH]c2=O)[C@@H](F)[C@@H]1OC(C)=O | > 1000 | 1.23 | 119 | 0.44 | 209 |  |  |  |
| CC(=O)OC[C@H]1O[C@@H](n2cc(CF)c(=O)[nH]c2=O)C[C@@H]1OC(C)=O | 3470 | > 100 | 324 | > 100 | 976 |  |  |  |
| O=c1[nH]c(=O)n([C@H]2C[C@H](O)[C@@H](CO)O2)cc1CO |  |  |  |  |  | > 1000 |  |  |
